Assay outcomes: PubChem BioAssay, several laboratories
Hits are enriched below; roughly 2.6% of the tested compounds scored in any of these assays.
SENP8 block-1 = inhibitors of human SENP8 protease | Q96LD8 | purified SENP8, Z-RLRGG-aminoluciferin cleavage, luminescence | inhibition, % at 10 µM | 330,000 compounds, 1.2% hits | AID 2540; in the data active = inhibition above about 50%
Target sequence (Q96LD8 whole entry, looked up): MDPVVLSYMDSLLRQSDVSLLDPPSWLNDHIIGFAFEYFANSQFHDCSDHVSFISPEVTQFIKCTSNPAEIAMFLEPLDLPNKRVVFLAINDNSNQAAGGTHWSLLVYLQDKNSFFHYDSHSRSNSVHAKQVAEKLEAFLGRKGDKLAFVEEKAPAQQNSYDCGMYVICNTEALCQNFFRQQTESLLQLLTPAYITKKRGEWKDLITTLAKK
SENP8 block-2 = SENP8 (human) protease inhibition; 360,000 compounds, 0.64% hits; Q96LD8; recombinant SENP8, Nedd8 substrate fluorescence; inhibition, % at 20 µM; AID 602440; in the data active = inhibition mostly above about 40%, no sharp cut-off; inactive = mostly below about 27%
SENP1 FRET inh = SENP1 (human) catalytic domain inhibition | Q9P0U3 | recombinant SENP1 catalytic domain, CyPet-SUMO1-YPet FRET cleavage | inhibition, % at 10 µM | 360,000 compounds, 0.21% hits | AID 624204;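 active = inhibition at least 30% at 10 µM, raw YFP signal under a set limit, fluorescence ratio 0.5 to 1.5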;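 also: 0% = enzyme with DMSO and 100% = no enzyme wells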
Target sequence (Q9P0U3 419-644 limits assumed): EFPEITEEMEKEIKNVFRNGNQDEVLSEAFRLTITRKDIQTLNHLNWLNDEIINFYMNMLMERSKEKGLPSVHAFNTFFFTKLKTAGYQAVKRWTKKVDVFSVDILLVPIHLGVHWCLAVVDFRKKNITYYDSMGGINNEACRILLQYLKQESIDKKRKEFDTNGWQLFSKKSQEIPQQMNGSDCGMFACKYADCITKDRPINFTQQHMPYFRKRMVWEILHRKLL
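Material: hSENP1 catalytic domain, recombinant; medium: Tris pH 8 with BME, BSA, NP40 and catalase; compound: single concentration of 10 µM compound, 0.5% DMSO final; technique: FRET read of cyan and yellow fluorescence; timing: 50 min enzyme reaction, room temperature, light-protected; reagent: SFCypet-SUMO1-SFYpet substrate at 25 nM; control set: no-enzyme low, enzyme-DMSO high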
Platelet DG rel = modulates dense granule release in human platelets. AID 1663. human platelet-rich plasma, SFLLRN dense granule ATP release, luminescence. inhibition, %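 (compounds screened at 7.5 µM in platelet-rich plasma)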. 300,000 compounds, 0.22% hits;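 active = mean replicate score, as percent of positive control, at or above 50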
SENP7 inh = blocks the human protease SENP7; AID 434973; recombinant SENP7, Z-RLRGG-aminoluciferin luminescence, 40 min; 330,000 compounds, 1.5% hits; inhibition, % at 5 µM; Q9BQF6;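 active = inhibition above about 50% at the single test dose, limit read from the data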;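 also: plate controls were DMSO with enzyme for no effect and no enzyme buffer wells for full effect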
SENP6 inh = inhibitors of human SENP6 protease | inhibition, % at 10 µM | Recombinant SENP6 catalytic domain, aminoluciferin luminescence | Q9GZR1 | 330,000 compounds, 1.8% hits;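 active = inhibition above about 50% at the single tested dose, limit read from the data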;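 also: plate controls were DMSO wells with enzyme for no effect and DMSO wells lacking enzyme for full effect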
* hit, by the source's call; . = no result given.

SMILES	SENP8 block-1	SENP8 block-2	SENP1 FRET inh	Platelet DG rel	SENP7 inh	SENP6 inh
CCNC(=O)COc1ccc(-c2ccccc2)cc1	-19	31	1	1	-4	-19
O=c1nccc(Nc2ccccc2)[nH]1	-1	17	2	-4	-2	7
O=C(NCc1ccco1)C1CCCN(c2ncnc3c2nc2n3CCCCC2)C1 (stereo not drawn)	1	7	1	6	0	2
Cc1nonc1C(=O)N/N=C/c1cccc(O)c1	87*	14	1	57*	92*	84*
O=C1CC(C(=O)N2CCCc3ccccc32)CN1c1ccc(Cl)cc1 (stereo not drawn)	-7	5	-1	-3	-6	6
CC(C)C[C@H]1CN([C@@H](Cc2ccc(O)cc2)CN2CCC[C@H]2CN2C(=O)C(=O)NC[C@@H]2Cc2ccccc2)C(=O)C(=O)N1CC1CCCCCC1	.	11	0	.	.	.
O=C(c1ccc(N2CCCCC2)c([N+](=O)[O-])c1)N1CCOCC1	-5	34	-1	1	-1	2
Cc1ccc(C(=O)NC2CCc3ccccc3C2=O)cc1 (stereo not drawn)	-10	-62	-2	0	17	-19
COc1ccccc1C(=O)Nc1nc2cc3c(cc2s1)OCO3	20	-462	1	3	79*	48
COc1ccc(-n2nc3ccccc3n2)cc1	-22	4	-4	-3	-5	-56
CCOC(=O)C(OC(=O)c1sc(=S)n(C)c1C)C(C)=O (stereo not drawn)	7	18	2	50*	-4	-12
Cc1cc(C)c[n+](-c2[nH]c(=O)sc2/C=N/NC([S-])=Nc2ccccc2)c1	3	33	33*	-1	0	-6
O=C(Nc1cccc(NC(=O)c2cccnc2Cl)c1)c1ccco1	1	6	-1	112*	7	12
CC(C)(C)OC(=O)NCCCCCNC(=O)c1ncn(Cc2ccccc2)c1C(=O)NCCCCCNC(=O)OC(C)(C)C	-13	1	0	.	-5	-11
O=C(CCC1CCCC1)Nc1cccc(Cc2ccncc2)c1	-11	-4	2	0	-11	-3
Cc1nc(NC(=O)c2ccccc2)sc1-c1csc(Nc2ccc(Cl)cc2)n1	42	.	.	4	25	51*
CNC(=S)N=Nc1c(O)[nH]c2ccc(C(C)C)cc12	.	44*	2	-8	.	.
O=C(CN1C(=O)/C(=C/c2ccco2)SC1=S)NC1CCS(=O)(=O)C1 (stereo not drawn)	-4	41*	7	1	-2	7
O=[N+]([O-])c1ccc(O)c(/C=N/n2cnc3ccccc32)c1	56*	13	-69	-8	30	76*
Cc1cc(=O)c2c(o1)C(=O)c1occc1C2=O	.	75*	2	.	.	.
[O-][n+]1cc(Cl)cc(Cl)c1	.	15	1	.	.	.
O=C(/C=C\Nc1ccc2c(c1)OCO2)c1ccc(Cl)s1	18	19	0	1	71*	13
NS(=O)(=O)c1ccc(N/C=C\C(=O)c2ccc(F)cc2)cc1	64*	-432	-55	26	70*	43
COc1ccc(CCNC(=O)CCNS(=O)(=O)c2cccc3nsnc23)cc1OC	6	5	1	-3	13	-7
Nc1ccc(N2CCN(c3ccc(Cl)c(Cl)c3)CC2)cc1	-9	41*	4	0	7	4
SMILES	SENP8 block-1	SENP8 block-2	SENP1 FRET inh	Platelet DG rel	SENP7 inh	SENP6 inh
Cc1cc(N2CCCC2)ccc1/C=C1/C(=O)N(C)C(=S)N1C	-9	18	66*	4	-7	8
COc1ccc2nc3sc(C(=O)N4CCN(C)CC4)cc3cc2c1	2	-289	-2	5	3	-10
CCN(CC)c1ccc(C=C2SC(=S)NC2=O)cc1	.	38	-23	.	.	.
COc1ccc2c(c1OC)C(=O)OC2Nc1nc(-c2cc3cc(Br)ccc3oc2=O)cs1 (stereo not drawn)	91*	-382	-32	31	91*	95*
Cc1ccccc1S(=O)(=O)Cc1ccc(C(=O)NCCCN2CCCC(C)C2)o1 (stereo not drawn)	3	9	-2	3	0	4
CCOc1cccc(/C=N/NC(=O)c2ccc3c(c2)OCCO3)c1O	1	-16	6	4	4	7
O=C(O)c1cc(NN=Nc2ccc(Br)cc2)cc([N+](=O)[O-])c1	11	28	-1	18	15	52*
COCCN(C(=O)COC(=O)CSc1ccc2ccccc2c1)c1c(N)n(Cc2ccccc2)c(=O)[nH]c1=O	-7	-29	0	-4	-9	-15
O=C(c1ccc(Cl)cc1)c1nnc(-c2ccncc2)o1	4	32	1	1	12	24
